Legend:
[1] = target: T1, Steroid 17-alpha-hydroxylase/17,20 lyase (Homo sapiens, UniProt P05093); assay: Inhibition of human CYP17 expressed in Escherichia coli coexpressed with cytochrome P450 reductase
T1 sequence (P05093 whole entry): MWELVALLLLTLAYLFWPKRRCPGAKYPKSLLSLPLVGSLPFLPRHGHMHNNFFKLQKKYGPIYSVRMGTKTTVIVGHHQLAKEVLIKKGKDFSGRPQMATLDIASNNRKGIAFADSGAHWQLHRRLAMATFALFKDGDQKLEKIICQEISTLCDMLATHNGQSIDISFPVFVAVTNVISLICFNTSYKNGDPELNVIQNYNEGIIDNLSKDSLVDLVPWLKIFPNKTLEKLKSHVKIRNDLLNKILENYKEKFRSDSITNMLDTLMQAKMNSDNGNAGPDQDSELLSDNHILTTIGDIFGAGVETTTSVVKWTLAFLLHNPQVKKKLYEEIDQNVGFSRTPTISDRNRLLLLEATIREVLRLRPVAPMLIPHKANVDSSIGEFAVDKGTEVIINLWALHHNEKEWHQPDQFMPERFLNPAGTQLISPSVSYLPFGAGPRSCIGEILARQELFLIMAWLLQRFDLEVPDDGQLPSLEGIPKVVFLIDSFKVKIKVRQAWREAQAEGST
In short: (§1)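 Enzyme source: 50,000g sediment from homogenized E. coli coexpressing human CYP17 and cytochrome P450 reductase. Substrate progesterone (25 µM as printed), NADPH cofactor.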

CYP1A2 = target: T2, CYP1A2 (Homo sapiens, UniProt P05177); assay: Inhibition of hepatic CYP1A2 expressed in insect microsomes at 1 uM; format: ADME, Microsome
T2 sequence (P05177 whole entry): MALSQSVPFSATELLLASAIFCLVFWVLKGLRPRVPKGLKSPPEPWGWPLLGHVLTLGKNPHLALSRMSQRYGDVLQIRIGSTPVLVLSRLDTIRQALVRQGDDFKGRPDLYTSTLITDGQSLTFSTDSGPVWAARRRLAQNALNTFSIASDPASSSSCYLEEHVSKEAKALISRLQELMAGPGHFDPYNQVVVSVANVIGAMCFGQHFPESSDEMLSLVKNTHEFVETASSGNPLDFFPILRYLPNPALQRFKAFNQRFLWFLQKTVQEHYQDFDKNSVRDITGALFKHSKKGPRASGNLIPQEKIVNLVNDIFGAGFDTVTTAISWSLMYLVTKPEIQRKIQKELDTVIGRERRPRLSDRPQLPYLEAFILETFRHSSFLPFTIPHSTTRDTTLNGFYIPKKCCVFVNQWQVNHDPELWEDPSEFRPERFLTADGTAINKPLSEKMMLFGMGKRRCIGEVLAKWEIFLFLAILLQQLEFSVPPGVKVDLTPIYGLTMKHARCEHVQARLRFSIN
In short: (§2)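 Recombinant human enzymes from baculovirus-infected insect cell microsomes, run per supplier protocol. Test concentration 1 µM; values are means of at least three independent tests, standard deviations under 5%.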

CYP3A4 = CYP3A4 (Homo sapiens, UniProt P08684); assay: Inhibition of hepatic CYP3A4 expressed in insect microsomes at 1 uM; format: ADME, Microsome; in short: as §2
Sequence of CYP3A4 (P08684 whole entry): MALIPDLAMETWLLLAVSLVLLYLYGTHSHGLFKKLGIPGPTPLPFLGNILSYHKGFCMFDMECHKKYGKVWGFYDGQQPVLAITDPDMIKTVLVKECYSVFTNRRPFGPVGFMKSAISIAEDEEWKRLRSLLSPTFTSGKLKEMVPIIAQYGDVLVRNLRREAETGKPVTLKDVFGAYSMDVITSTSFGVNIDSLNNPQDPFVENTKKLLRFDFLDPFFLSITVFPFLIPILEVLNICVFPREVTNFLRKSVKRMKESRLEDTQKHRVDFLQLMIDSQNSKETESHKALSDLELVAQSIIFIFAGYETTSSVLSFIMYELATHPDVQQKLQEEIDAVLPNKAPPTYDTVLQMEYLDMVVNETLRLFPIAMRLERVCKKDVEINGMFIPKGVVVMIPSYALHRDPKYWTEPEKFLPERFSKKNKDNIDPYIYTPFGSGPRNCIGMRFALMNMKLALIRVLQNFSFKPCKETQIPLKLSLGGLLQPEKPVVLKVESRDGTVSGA

[2] = target: T1, Steroid 17-alpha-hydroxylase/17,20 lyase; assay: Inhibition of CYP17; in short: as §1
Rattus norvegicus [3] = assay: Intrinsic clearance in Wistar rat at 56 mg/kg, po; format: ADME, organism-based; set-up: dose 56 mg/kg, route oral; details: in vivo
In short: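 Male Wistar rats dosed orally at 50 mg/kg, or as acetate at 56 mg/kg (equivalent to 50 mg/kg parent). Plasma drug levels by LC–MS; non-compartmental analysis on mean plasma concentration–time data, values below detection limit set to zero. AUC, Cmax, tmax, terminal t1/2 and intrinsic hepatic clearance derived.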

Rattus norvegicus [4] = assay: Reduction in plasma testosterone level in Wistar rat at 50 mg/kg, po after 8 hrs; format: functional; set-up: scale not given: the % may be the effect or the level left
Rattus norvegicus [5] = assay: Reduction in plasma testosterone level in Wistar rat at 50 mg/kg, po after 6 hrs; format: functional; set-up: scale not given: the % may be the effect or the level left
Rattus norvegicus [6] = assay: Reduction in plasma testosterone level in Wistar rat at 50 mg/kg, po after 1 hr; format: functional; set-up: scale not given: the % may be the effect or the level left
Rattus norvegicus [7] = assay: Reduction in plasma testosterone level in Wistar rat at 50 mg/kg, po after 24 hrs; format: functional
Rattus norvegicus [8] = assay: Reduction in plasma testosterone level in Wistar rat at 50 mg/kg, po after 2 hrs; format: functional; set-up: scale not given: the % may be the effect or the level left
Rattus norvegicus [9] = assay: Reduction in plasma testosterone level in Wistar rat at 50 mg/kg, po after 4 hrs; format: functional; set-up: scale not given: the % may be the effect or the level left

Structure (SMILES) | IC50 [1] [nM] | also measured
CC(C)C(c1ccc(-c2ccccc2)cc1)n1ccnc1 (stereo unspecified) | 310 | –
CCC(c1ccc(-c2ccc(SC)cc2)cc1)n1ccnc1 (stereo unspecified) | 3100 | –
C[C@]12CC[C@H](O)CC1=CC[C@@H]1[C@@H]2CC[C@]2(C)C(c3cccnc3)=CC[C@@H]12 [ABIRATERONE] | – | inhibition at 1 µM (CYP3A4): 27%
CCC(c1ccc(-c2ccc(NC(C)=O)cc2)cc1)n1ccnc1 (stereo unspecified) | > 5000 | –
CCCC(c1ccc(-c2ccccc2)cc1)n1ccnc1 (stereo unspecified) | 580 | –
CCC(c1ccc(-c2ccc(C#N)cc2)cc1)n1ccnc1 (stereo unspecified) | > 5000 | –
c1ccc2c(c1)Cc1cc(Cn3ccnc3)ccc1-2 | 388 | –
CC(c1ccc2c(c1)Cc1cc(F)ccc1-2)n1ccnc1 (stereo unspecified) | 168 | –
CCC(c1ccc(-c2ccc(NC(=O)OC(C)(C)C)cc2)cc1)n1ccnc1 (stereo unspecified) | 1700 | inhibition at 1 µM (CYP3A4): 52%
CC(c1ccc2c(c1)Cc1ccccc1-2)n1ccnc1 (stereo unspecified) | 112 | inhibition at 1 µM (CYP1A2): 98%; IC50 [2]: 4 nM; inhibition at 1 µM (CYP3A4): 89%
CC(=O)O[C@H]1CC[C@@]2(C)C(=CC[C@@H]3[C@@H]2CC[C@]2(C)C(c4cccnc4)=CC[C@@H]32)C1 [ABIRATERONE ACETATE] | – | CL (Rattus norvegicus [3]): 187 mL/min/kg; Activity (Rattus norvegicus [4]): 35.6%; Activity (Rattus norvegicus [5]): 43.3%; Activity (Rattus norvegicus [6]): 92.5%; relative plasma testosterone level (Rattus norvegicus [7]): 476%; Activity (Rattus norvegicus [8]): 44%; Activity (Rattus norvegicus [9]): 43.5%

More lines, main results first:

IC50 [1] [nM] | Structure (SMILES) | also measured
> 5000 | CCC(c1ccc(-c2ccc(N(CC)CC)cc2)cc1)n1ccnc1 (stereo unspecified) | –
282 | CC(c1ccc2c(c1)[nH]c1ccccc12)n1ccnc1 (stereo unspecified) | inhibition at 1 µM (CYP1A2): 99%; inhibition at 1 µM (CYP3A4): 88%
1050 | c1ccc(-c2ccc(C(C3CCCCC3)n3ccnc3)cc2)cc1 (stereo unspecified) | –
> 5000 | CCC(c1ccc(-c2ccc(C)cc2)cc1)n1ccnc1 (stereo unspecified) | –
2100 | CC(C)CC(c1ccc(-c2ccccc2)cc1)n1ccnc1 (stereo unspecified) | –
2000 | CCc1ccc(-c2ccc(C(CC)n3ccnc3)cc2)cc1 (stereo unspecified) | –
> 5000 | FC(F)(F)c1ccc(-c2ccc(Cn3ccnc3)cc2)cc1 | –
910 | CC(c1ccc(-c2ccccc2)cc1)n1ccnc1 (stereo unspecified) | –

— ChEMBL document CHEMBL1156610, “Synthesis, biological evaluation, and molecular modeling studies of methylene imidazole substituted biaryls as inhibitors of human 17alpha-hydroxylase-17,20-lyase (CYP17)--part II: Core rigidification and influence of substituents at the methylene bridge” (Bioorg Med Chem, 2008)
